Compound activity (PubChem)
FXIa inh 1536 – inhibitors of human coagulation factor XIa | inhibition, % at 5 µM | P03951 | AID 798 | purified FXIa, Boc-Glu-Ala-Arg-AMC fluorogenic substrate | actives 0.14% (n = 220,000);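 active = inhibition of at least 40%; inactive = inhibition below 40%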;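 note: fluorescence of freed AMC excited at 355 nm; 0% = enzyme without compound and 100% = no enzyme blank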
Furin inh – inhibitors of human furin; actives 0.061% (n = 220,000); P09958; purified furin, fluorogenic substrate cleavage; inhibition, % at 20 µM or 30 µM; AID 463115; in the data active = inhibition above about 25%
FXIIa inh 1536 – factor XIIa (human) inhibition | P00748 | purified FXIIa, Boc-QGR-AMC fluorogenic substrate, 2 h | inhibition, % at 5 µM | actives 0.3% (n = 220,000) | AID 800; in the data active = inhibition above about 40%;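 note: 0% = enzyme with no compound and 100% = blank without enzyme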
Thrombin inh – inhibitors of human thrombin; P00734; alpha-thrombin, Boc-VPR-AMC fluorogenic substrate cleavage; inhibition, % at 5 µM; actives 0.26% (n = 220,000); AID 1046;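 active = inhibition at or above 40%; inactive = inhibition below 40%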;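 note: 0% = enzyme with no compound and 100% = wells without enzyme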
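Assay system: human alpha-thrombin enzyme. Reagent: Boc-VPR-AMC substrate, 15 µM final. Compound dosing: one concentration per compound, 5 µM, with 0.2% DMSO. Incubation: room-temperature reaction. Technique: AMC fluorescence, 355/460 nm. Measure: % inhibition relative to enzyme controls and enzyme-free blanks.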
PERK inhibitor – inhibitors of human PERK kinase; inhibition, % at 5.6 µM; Q9NZJ5; actives 0.17% (n = 220,000); CHO PERK-DD fusion, SEAP luminescence translation reporter;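 active = inhibition above the mean inhibition of all tested compounds plus 3 SD, set separately per screening campaign, cut at about 2.9% in these data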;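 note: PERK kinase domain activated by AP20187 dimerizer at 100 nM; 0% = DMSO with dimerizer and 100% = rapamycin at 8.4 µM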
Target sequence (Q9NZJ5 whole entry, looked up, the tested form may be a part): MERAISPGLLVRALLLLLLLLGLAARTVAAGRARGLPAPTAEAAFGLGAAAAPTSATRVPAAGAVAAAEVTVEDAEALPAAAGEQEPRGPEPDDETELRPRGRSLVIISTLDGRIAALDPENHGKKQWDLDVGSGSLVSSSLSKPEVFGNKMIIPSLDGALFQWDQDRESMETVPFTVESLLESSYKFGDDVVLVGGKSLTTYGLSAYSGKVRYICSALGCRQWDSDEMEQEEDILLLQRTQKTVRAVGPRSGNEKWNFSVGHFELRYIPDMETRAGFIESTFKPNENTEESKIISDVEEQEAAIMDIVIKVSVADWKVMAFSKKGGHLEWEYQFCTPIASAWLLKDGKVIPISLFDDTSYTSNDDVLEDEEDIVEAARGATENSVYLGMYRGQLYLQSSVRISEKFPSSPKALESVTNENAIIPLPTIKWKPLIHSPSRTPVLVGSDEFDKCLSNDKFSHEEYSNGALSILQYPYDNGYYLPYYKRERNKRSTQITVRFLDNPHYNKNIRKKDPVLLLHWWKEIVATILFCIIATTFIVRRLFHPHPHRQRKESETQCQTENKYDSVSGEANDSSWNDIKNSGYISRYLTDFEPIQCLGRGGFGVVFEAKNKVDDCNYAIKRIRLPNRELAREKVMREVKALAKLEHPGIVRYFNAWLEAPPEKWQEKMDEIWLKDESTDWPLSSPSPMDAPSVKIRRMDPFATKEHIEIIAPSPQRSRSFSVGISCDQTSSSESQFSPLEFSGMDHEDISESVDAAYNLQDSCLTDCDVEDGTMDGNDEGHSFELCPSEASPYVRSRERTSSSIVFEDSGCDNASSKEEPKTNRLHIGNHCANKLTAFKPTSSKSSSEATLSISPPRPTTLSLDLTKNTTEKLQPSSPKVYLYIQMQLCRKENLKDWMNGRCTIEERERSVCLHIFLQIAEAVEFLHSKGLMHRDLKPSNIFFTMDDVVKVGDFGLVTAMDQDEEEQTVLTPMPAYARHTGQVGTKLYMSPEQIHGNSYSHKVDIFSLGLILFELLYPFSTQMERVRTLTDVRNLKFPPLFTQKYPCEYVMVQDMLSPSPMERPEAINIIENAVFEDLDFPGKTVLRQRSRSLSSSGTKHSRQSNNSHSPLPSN
hK5 inh – kallikrein 5 (human) inhibition. recombinant hK5, fluorogenic AMC substrate cleavage. inhibition, % at 5 µM. Q9Y337. actives 0.59% (n = 210,000);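 active = inhibition of 40% or more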;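 note: 0% = enzyme controls without compound and 100% = no-enzyme blanks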
Starred values were filed as active, the others as inactive. Hits are enriched below; roughly 1.2% of the tested compounds scored in any of these assays.

What do the screens show for `CNC(=O)O/N=C/c1nn(C(=O)C(C)(C)C)cc1Br`?
FXIa inh 1536: 4; Furin inh: -26; FXIIa inh 1536: 7; Thrombin inh: -3; PERK inhibitor: 3.2*; hK5 inh: 1

Results for O=c1[nH]c2ccccc2o1 ?
FXIa inh 1536: 9; Furin inh: -13; FXIIa inh 1536: 18; Thrombin inh: 0; PERK inhibitor: 1; hK5 inh: 1

What do the screens show for `CC(=O)c1c(C)n(CCCOC(C)C)c2ccc(O)cc12`?
FXIa inh 1536: 3; Furin inh: -17; FXIIa inh 1536: -9; Thrombin inh: 37; PERK inhibitor: -1; hK5 inh: 43*

How did C[C@]12CCC(=O)C=C1CCC1C2CC[C@@]2(C)C1CC[C@@]2(O)CC#N (some centres not stated) do in these assays?
FXIa inh 1536: 9; Furin inh: -14; FXIIa inh 1536: 17; Thrombin inh: 16; PERK inhibitor: 0; hK5 inh: 62*

How did Cn1nnc(CC[N+](C)(C)C)n1 do in these assays?
FXIa inh 1536: 56*; Furin inh: -11; FXIIa inh 1536: 27; Thrombin inh: 43*; PERK inhibitor: 2; hK5 inh: 38

How did CN(C)CP(=O)(Nc1ccccc1)N(C)C (configuration not stated) do in these assays?
FXIa inh 1536: 5; Furin inh: -14; FXIIa inh 1536: 19; Thrombin inh: 27; PERK inhibitor: 0; hK5 inh: 67*

How did Cc1ccccc1NC(=O)CCl do in these assays?
FXIa inh 1536: 1; Furin inh: -23; FXIIa inh 1536: 13; Thrombin inh: 50*; PERK inhibitor: 1; hK5 inh: -5

Results for Cc1c(C=O)c2ccccc2n1Cc1cccc(F)c1 ?
FXIa inh 1536: 9; Furin inh: -13; FXIIa inh 1536: 3; Thrombin inh: 0; PERK inhibitor: -1; hK5 inh: -8

What do the screens show for `Cc1ccc2c(c1)C1CN(C)CCC1N2C(=O)COc1ccc(S(=O)(=O)N2CCOCC2)cc1` (configuration not stated)?
FXIa inh 1536: 3; Furin inh: -12; FXIIa inh 1536: 13; Thrombin inh: 1; PERK inhibitor: 0; hK5 inh: -10

What do the screens show for `O=P(C(=Nc1ccc(Cl)cc1)N1CCOCC1)(N1CCOCC1)N1CCOCC1`?
FXIa inh 1536: 15; Furin inh: -5; FXIIa inh 1536: 20; Thrombin inh: 28; PERK inhibitor: 0; hK5 inh: 42*

What do the screens show for `Cc1ccccc1N1C(=O)CC(=O)NC1=O`?
FXIa inh 1536: 14; Furin inh: -19; FXIIa inh 1536: 20; Thrombin inh: 2; PERK inhibitor: 0; hK5 inh: -1

What do the screens show for `Cc1ccccc1-n1c(O)c(C=Nc2ccc(N(C)C)cc2)c(=O)[nH]c1=O`?
FXIa inh 1536: -2; Furin inh: 27*; FXIIa inh 1536: 12; Thrombin inh: 2; PERK inhibitor: -1; hK5 inh: -17

Results for N=c1n(CCO)c2ccccc2n1Cc1ccccc1 ?
FXIa inh 1536: 14; Furin inh: -16; FXIIa inh 1536: 17; Thrombin inh: 67*; PERK inhibitor: 0; hK5 inh: 30

How did COc1ccc2nc(/N=C/c3c(O)n(-c4cccc(Cl)c4)c(=O)[nH]c3=O)sc2c1 do in these assays?
FXIa inh 1536: 3; Furin inh: -13; FXIIa inh 1536: -2; Thrombin inh: 0; PERK inhibitor: 2.9*; hK5 inh: 0

Results for CCCC(C)(COC(N)=O)COC(=O)NC(C)C (configuration not stated) ?
FXIa inh 1536: 5; Furin inh: -17; FXIIa inh 1536: 14; Thrombin inh: -1; PERK inhibitor: 1; hK5 inh: -8

How did CSc1nc(N)c(N=Nc2ccc([As](=O)(O)O)cc2)c(=O)[nH]1 do in these assays?
FXIa inh 1536: -10; Furin inh: 27*; FXIIa inh 1536: 6; Thrombin inh: 0; PERK inhibitor: 0; hK5 inh: 7

Results for O=c1[nH]c(=O)n(Cc2ccco2)c(O)c1C=NCc1ccco1 ?
FXIa inh 1536: 16; Furin inh: -17; FXIIa inh 1536: 1; Thrombin inh: 14; PERK inhibitor: 1; hK5 inh: 44*

Results for COCCNC(=O)c1ccc(N2CC3CC(C2)c2cccc(=O)n2C3)c([N+](=O)[O-])c1 (configuration not stated) ?
FXIa inh 1536: -1; Furin inh: -31; FXIIa inh 1536: 9; Thrombin inh: -5; PERK inhibitor: 1; hK5 inh: -2

Results for CC(C)(C)C(=O)c1cn(Cc2ccccc2)c2ccccc12 ?
FXIa inh 1536: -7; Furin inh: -30; FXIIa inh 1536: -6; Thrombin inh: 0; PERK inhibitor: 1; hK5 inh: -25

How did CC(NC1CCCCC1)C(O)C12CC3CC(CC(C3)C1)C2 (configuration not stated) do in these assays?
FXIa inh 1536: 4; Furin inh: -21; FXIIa inh 1536: 4; Thrombin inh: -1; PERK inhibitor: -1; hK5 inh: -4

Results for CCc1ccc(-n2c(O)c(C(C)=O)c(=O)[nH]c2=O)cc1 (tested in a mixture with another compound) ?
FXIa inh 1536: 0; Furin inh: -19; FXIIa inh 1536: 5; Thrombin inh: -3; PERK inhibitor: 0; hK5 inh: -4

Results for CC1CC(NC(=O)C2C3CCC(O3)C2C(=O)O)CC(C)(C)C1 (configuration not stated) ?
FXIa inh 1536: 23; Furin inh: -4; FXIIa inh 1536: 46*; Thrombin inh: -4; PERK inhibitor: -1; hK5 inh: -5

Results for CCc1ccccc1N1C(=O)CC(=O)NC1=O ?
FXIa inh 1536: 42*; Furin inh: -4; FXIIa inh 1536: 29; Thrombin inh: 46*; PERK inhibitor: 1; hK5 inh: 34

What do the screens show for `CN=C(SCc1cc2c(cc1Cl)OCO2)c1c(O)n(C)c(=O)n(C)c1=O`?
FXIa inh 1536: 2; Furin inh: -20; FXIIa inh 1536: 4; Thrombin inh: -1; PERK inhibitor: 1; hK5 inh: 19

What do the screens show for `Cc1cccc(N=Cc2c(O)n(-c3ccccc3C)c(=O)[nH]c2=O)c1`?
FXIa inh 1536: 5; Furin inh: -4; FXIIa inh 1536: 17; Thrombin inh: -1; PERK inhibitor: 0; hK5 inh: 0

Results for CC(=O)c1ccccc1NC(=O)C1C2CCC(O2)C1C(=O)O (configuration not stated) ?
FXIa inh 1536: 3; Furin inh: -23; FXIIa inh 1536: 14; Thrombin inh: 1; PERK inhibitor: -1; hK5 inh: -21

How did C[C@]12CCC(=O)C=C1CC[C@@H]1[C@@H]2CC[C@@]2(C)[C@H]1CC[C@]2(C)O do in these assays?
PERK inhibitor: 1

What do the screens show for `C=COCCn1c(C)c(C(C)=O)c2cc(O)ccc21`?
FXIa inh 1536: -4; Furin inh: -16; FXIIa inh 1536: 7; Thrombin inh: -11; PERK inhibitor: 0; hK5 inh: -1
